Data taken from article PMC7027977 (Clinical Pharmacology and Therapeutics, 2019).
Several values for one entry are separate records, joined by “and”; a condition that tells them apart may be missing. Identical values can stand only once. Like-named read-outs stand apart in the source and are kept apart here. Each block holds one compound with its values, some of them ahead of it.

How the values were obtained:
patients with CD = conditions: cited from earlier work
[1] = type: in vivo, human; conditions: for Cmax: human, plasma, oral
How it was run: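 Patients with Crohn's disease took oral IR tablets at 3, 6, 12 or 24 mg b.i.d. or 24 mg q.d. for a 16-week induction. Sparse plasma samples were taken at weeks 2, 4, 8, 12 and 16, with time from last dose recorded, and assayed by validated LC-MS. Steady-state Cmax and Cmin came from empirical Bayesian individual estimates. Cave = Dose/(CL/F × dosing interval). Values are median (5th–95th percentiles).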

[2] = Population pharmacokinetic analysis of upadacitinib IR formulation; type: in vivo, human
How it was run: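 A population PK model previously built for healthy subjects and RA patients was the starting model. It was fitted to sparse CELEST plasma concentrations: weeks 2–16, validated LC-MS, sampling time relative to last dose recorded. Covariate effects were judged by differences in Cave between covariate groups. Dose was tested as a covariate on model parameters to assess dose proportionality.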

[3] = type: in vivo, human; conditions: healthy subjects, ER formulation study
How it was run: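 ER absorption parameters were estimated from phase I data in healthy volunteers given the extended-release formulation. They were then incorporated into the exposure–response models to simulate ER q.d. regimens.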

[4] = system: subjects with moderate‐to‐severe active Crohn's disease; experiment: Regression; type: in vivo, human; conditions: Cave as exposure metric; week 12/16
How it was run: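 SES-CD came from centrally read ileocolonoscopy at screening and at a randomly assigned week 12 or 16, with the two weeks pooled. End points were endoscopic response 25% and 50% and endoscopic remission, with nonresponder imputation. Regression Emax models related them to individual steady-state Cave over the dosing interval. The study used placebo and 3–24 mg b.i.d. or 24 mg q.d. IR oral dosing.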

[5] = cited from earlier work
[6] = 3 mg b.i.d. IR, steady-state, CD patients, CELEST
[7] = 6 mg b.i.d. IR, steady-state, CD patients, CELEST
[8] = 12 mg b.i.d. IR, steady-state, CD patients, CELEST
[9] = 24 mg b.i.d. IR, steady-state, CD patients, CELEST
[10] = 24 mg q.d. IR, steady-state, CD patients, CELEST

SMILES: O=C(Nc1nc2cccc(-c3ccc(CN4CCS(=O)(=O)CC4)cc3)n2n1)C1CC1 [Filgotinib]
efficacy in CD (patients with CD): has shown efficacy

Cave, median (5th to 95th percentiles) [1, 6]: 6.9 (4.6–14.1) ng/mL
Cmin, median (5th to 95th percentiles) [1, 6]: 1.2 (0.4–6.6) ng/mL
Cave, median (5th to 95th percentiles) [1, 7]: 14.9 (7.6–25.2) ng/mL
Cmin, median (5th to 95th percentiles) [1, 7]: 2.6 (0.2–7.5) ng/mL
Cave, median (5th to 95th percentiles) [1, 8]: 26.7 (8.5–49.6) ng/mL
Cmax, median (5th to 95th percentiles) [1, 8]: 80.7 (25.3–124) ng/mL
Cmin, median (5th to 95th percentiles) [1, 8]: 4.9 (0.2–25.2) ng/mL
Cave, median (5th to 95th percentiles) [1, 9]: 55.1 (29.8–91.8) ng/mL
Cmin, median (5th to 95th percentiles) [1, 9]: 7.8 (1.8–20.7) ng/mL
Cave, median (5th to 95th percentiles) [1, 10]: 25.1 (13.6–92.0) ng/mL
Cmin, median (5th to 95th percentiles) [1, 10]: 1.7 (0.3–34.2) ng/mL
Cmax ([1]; 3 mg): 21.8 ng/mL
Cmax ([1]; 6 mg): 40.2 ng/mL
Cmax ([1]; 24 mg): 161 ng/mL
dose proportionality of exposure ([2]; 3–24 mg b.i.d.): approximately dose‐proportional
higher Cave with renal impairment ([2]; creatinine clearance 50 mL/minute vs 110 mL/minute): 28%
CL/F in subjects with CD relative to healthy subjects ([2]; population PK): comparable
lower clearance in subjects with RA compared with non‐RA subjects ([2]; population PK): 22% and ~ 20%
higher Cave in women compared with men ([2]; population PK covariate): 18%
lower CL/F in women compared with men ([2]; population PK covariate): 15%
lower Vc/F in women compared with men ([2]; population PK covariate): 25%
difference in Cave among different covariate groups ([2]; renal impairment, sex, bodyweight covariates): < 30%
lower Cave in subjects with CD than in subjects with RA ([2]; same dose): ~ 20%
Intersubject variability in CL/F ([2]; subjects with CD): 41%
Intersubject variability in Vc/F ([2]; subjects with CD): 29%
bioavailability of ER formulation relative to IR formulation [3]: 74%
EC50 for endoscopic remission [4]: 0.027 µg/mL
EC50 for endoscopic response 50% [4]: 0.026 µg/mL
SMILES: CC[C@@H]1CN(C(=O)NCC(F)(F)F)C[C@@H]1c1cnc2cnc3[nH]ccc3n12 [Upadacitinib]
dose proportionality of plasma exposures ([5]; 3–48 mg IR or 7.5–45 mg ER, ref 21,23 (data on file at AbbVie)): dose‐proportional
functional half‐life ([5]; IR formulation): 3 to 4 h
increase in bioavailability from the ER formulation after a high‐fat meal [5]: ~ 20%
relative bioavailability of ER formulation ([5]; more extensive dataset in subjects with RA): 76%
time to reach maximum plasma concentration ([5]; oral, IR formulation): 1 to 2 h
exposure of ER 15 mg and 30 mg q.d. vs IR 6 mg b.i.d. and 12 mg b.i.d. ([5]; phase I study, healthy subjects): equivalent Cave and similar Cmax and Cmin

SMILES: C[C@@H]1CCN(C(=O)CC#N)C[C@@H]1N(C)c1ncnc2[nH]ccc12 [tofacitinib]
efficacy in patients with CD (patients with CD; two phase II studies): did not demonstrate efficacy
